The nature of assay [1]: Antibacterial activity against Proteus vulgaris NCTC 4175 strain; na = not active. The class given is functional.
Assay [2] relates to Staphylococcus aureus. Put plainly: Antibacterial activity against methicillin-resistant Staphylococcus aureus (MRSA) PHLS M1 strain. The class given is functional. The gist of the method: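 Read-out is the minimum inhibitory concentration, reported in µM. Amoxycillin is tested alongside as the reference antibiotic.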
Assay [3] relates to Mycolicibacterium fortuitum. As to the kind of experiment: Antibacterial activity against Mycobacterium fortuitum NCTC 10394 strain; na = not active. The assay is classed as functional, organism-based.
In assay [4] the test system is Escherichia coli. Put plainly: Antibacterial activity against Escherichia coli NCTC 9001 strain. The class given is functional, organism-based.
Assay [5] deals with Aspergillus nidulans. Put plainly: Antifungal activity against Aspergillus nidulans CABI 0160037 strain. The assay is classed as functional.
The subject of assay [6] is Enterococcus faecalis. Put plainly: Antibacterial activity against Streptococcus faecalis NCTC 775 strain; na = not active. The class given is functional, organism-based.
In a further assay the test system is Candida albicans. Put plainly: Antifungal activity against Candida albicans NCPF 3179 strain. The class given is functional. As to conditions: Candida albicans; read-out: MIC.
For assay [7], the system named is Staphylococcus aureus. Put plainly: Antibacterial activity against Staphylococcus aureus NCTC 6571 strain; na = not active. The class given is functional, organism-based.
Assay [8] has as its system Aspergillus niger. As to the kind of experiment: Antifungal activity against Aspergillus niger IMI17454 strain; na = not active. The class given is functional.
The next assay concerns Enterobacter cloacae. Put plainly: Antibacterial activity against Enterobacter cloacae NCTC 10005 strain. The class given is functional, organism-based.
Assay [9] has as its system Klebsiella aerogenes. Put plainly: Antibacterial activity against Klebsiella aerogenes WRL CN 345 strain; na = not active. The assay is classed as functional, organism-based.
In assay [10] the test system is Klebsiella aerogenes. As to the kind of experiment: Antibacterial activity against Klebsiella aerogenes WRL CN 345 strain. The class given is functional, WRL CN 375. To be noted: Klebsiella aerogenes, WRL CN 375; read-out: MIC.
Assay [11] concerns Staphylococcus aureus. Put plainly: Antibacterial activity against Staphylococcus aureus NCTC 6571 strain. The class given is functional.
A short description of assay [12]: Antibacterial activity against Enterobacter cloacae NCTC 10005 strain. The class given is functional.
In assay [13] the test system is Mycolicibacterium fortuitum. Put plainly: Antibacterial activity against Mycobacterium fortuitum NCTC 10394 strain. The assay is classed as functional.
Assay [14] deals with Aspergillus niger. Put plainly: Antifungal activity against Aspergillus niger IMI17454 strain. The class given is functional. To be noted: Aspergillus niger; read-out: MIC.
Assay [15] concerns Escherichia coli. Put plainly: Antibacterial activity against Escherichia coli NCTC 9001 strain. The assay is classed as functional.
For assay [16], the system named is Enterococcus faecalis. Put plainly: Antibacterial activity against Streptococcus faecalis NCTC 775 strain. The assay is classed as functional.
The test system of another assay is Proteus vulgaris. As to the kind of experiment: Antibacterial activity against Proteus vulgaris NCTC 4175 strain. The assay is classed as functional.
The subject of assay [17] is Aspergillus nidulans. As to the kind of experiment: Antifungal activity against Aspergillus nidulans CABI 0160037 strain; na = not active. The class given is functional.
Assay [18] can be described thus: Antifungal activity against Candida albicans NCPF 3179 strain; na = not active. The class given is functional.
In assay [19] the test system is Staphylococcus aureus. As to the kind of experiment: Antibacterial activity against MRSA PHLS M1 strain; na = not active. The class given is functional, organism-based.

≈ marks a conversion by molar mass, not a printed value. Calls of active or inactive are those of the source. The rule behind the calls is not given here.

What is called MIC is the least concentration at which growth counts as inhibited. Consider `CC(C)n1cc(NC(=O)c2cc(NC(=O)c3cc(NC=O)cn3C(C)C)cn2C)cc1C(=O)NCCCN(C)C`, for which the MIC result (in assay [1]; in [3]; in the assay with Escherichia coli [4]; in the assay with Enterococcus faecalis [6]; with Staphylococcus aureus [7]; in the assay on Aspergillus niger [8]) was “inactive” each time. For the same compound, the MIC entry with Enterobacter cloacae and with Klebsiella aerogenes [9] was “inactive” throughout. Besides, the values for the MIC against Staphylococcus aureus [2], with Aspergillus nidulans [5] and in the assay with Candida albicans were 150 µM (≈ 82.9 µg/mL), 150 µM (≈ 82.9 µg/mL) and 75 µM (≈ 41.5 µg/mL), respectively.
For `CC(=O)Nc1nc(C(=O)Nc2cc(C(=O)Nc3cc(C(=O)NCCCN(C)C)n(C)c3)n(C)c2)c(C(C)C)s1`, the MIC came out at 149 µM (≈ 82.9 µg/mL) with Klebsiella aerogenes [10]; 70 µM (≈ 39 µg/mL) with Staphylococcus aureus [11]; 149 µM (≈ 83.1 µg/mL) in the assay with Staphylococcus aureus [2]; 149 µM (≈ 82.9 µg/mL) in [12]; 74.6 µM (≈ 41.5 µg/mL) in assay [13]; 149 µM (≈ 82.9 µg/mL) in the assay on Aspergillus niger [14]. Further, the MIC in the assay on Escherichia coli [15] was determined as 149 µM (≈ 82.9 µg/mL); with Candida albicans, 74.6 µM (≈ 41.5 µg/mL); with Enterococcus faecalis [16], 74.5 µM (≈ 41.5 µg/mL); in the assay on Proteus vulgaris it was 149 µM (≈ 82.9 µg/mL).
As for `CC(C)CCn1cc(NC(=O)c2cc(NC=O)cn2C)cc1C(=O)Nc1cc(C(=O)NCCCN(C)C)n(C)c1`, the MIC in the assay with Klebsiella aerogenes [10] turned out to be 37.5 µM (≈ 20.7 µg/mL); against Staphylococcus aureus [11], 150 µM (≈ 82.9 µg/mL); against Staphylococcus aureus [2] it was 150 µM (≈ 82.9 µg/mL); in [12] it was 150 µM (≈ 82.9 µg/mL); in assay [13], 37.5 µM (≈ 20.7 µg/mL); in the assay with Candida albicans, 150 µM (≈ 82.9 µg/mL). The MIC in the assay on Aspergillus niger [8] is 150 µM (≈ 82.9 µg/mL); against Enterococcus faecalis [16], 57.5 µM (≈ 31.8 µg/mL); in the assay on Proteus vulgaris it was 150 µM (≈ 82.9 µg/mL). The MIC entry in the assay with Aspergillus nidulans [17] and with Escherichia coli [4] was “inactive” in each case.
As to `CC(C)n1cc(NC(=O)c2cc(NC=O)cn2C)cc1C(=O)Nc1cc(C(=O)NCCCN(C)C)n(C)c1`, the MIC with Klebsiella aerogenes [10] turned out to be 39.1 µM (≈ 20.5 µg/mL); in the assay with Staphylococcus aureus [2], 157 µM (≈ 82.4 µg/mL); in the assay on Aspergillus niger [14] it was 157 µM (≈ 82.4 µg/mL); against Enterococcus faecalis [16], 157 µM (≈ 82.4 µg/mL); against Proteus vulgaris, 157 µM (≈ 82.4 µg/mL). The MIC result (in the assay on Aspergillus nidulans [17]; in assay [3]; in the assay on Escherichia coli [4]; in assay [18]; with Staphylococcus aureus [7]; with Enterobacter cloacae) was “inactive” throughout.
In the case of `CCn1cc(NC(=O)c2nc(NC(=O)c3nc(NC=O)cn3CC)cn2CC)nc1C(=O)NCCCN(C)C`, inhibition of growth with Staphylococcus aureus [11] (MIC) required 19 µM (≈ 10.3 µg/mL). The MIC entry (in the assay with Staphylococcus aureus [19]; with Aspergillus nidulans [17]; in [1]; in assay [3]; with Escherichia coli [4]; with Enterococcus faecalis [6]) was “inactive” in each case. For the same compound, the MIC result (in assay [18]; in the assay on Aspergillus niger [8]; with Enterobacter cloacae; with Klebsiella aerogenes [9]) was “inactive” each time.
Take `Cc1sc(NC=O)cc1C(=O)Nc1cc(C(=O)Nc2cc(C(=O)NCCCN(C)C)n(C)c2)n(C)c1`: the MIC result (in the assay on Staphylococcus aureus [19]; in the assay on Aspergillus nidulans [17]; in assay [3]; in the assay with Escherichia coli [4]; in the assay with Enterococcus faecalis [6]; in the assay on Staphylococcus aureus [7]) was “inactive” throughout. The MIC entry with Aspergillus niger [8], with Enterobacter cloacae and with Klebsiella aerogenes [9] was “inactive” in each case. Further, the MIC came to 159 µM (≈ 81.7 µg/mL) in the assay with Candida albicans and 79.6 µM (≈ 40.9 µg/mL) with Proteus vulgaris.
Consider `CC(=O)Nc1nc(C(=O)Nc2cc(C(=O)Nc3nc(C(=O)NCCCN(C)C)c(C(C)C)s3)n(C)c2)c(C(C)C)s1`, for which the MIC with Klebsiella aerogenes [10] is 69.8 µM (≈ 42.1 µg/mL); against Staphylococcus aureus [11], 4.3 µM (≈ 2.59 µg/mL); against Staphylococcus aureus [2], 4.3 µM (≈ 2.59 µg/mL); in assay [12], 69.8 µM (≈ 42.1 µg/mL); in assay [13], 17.5 µM (≈ 10.5 µg/mL); in the assay with Aspergillus niger [14], 4.3 µM (≈ 2.59 µg/mL). In addition, the MIC in the assay on Escherichia coli [15] came out at 70 µM (≈ 42.2 µg/mL); in the assay on Candida albicans, 34.9 µM (≈ 21 µg/mL); against Enterococcus faecalis [16], 4.3 µM (≈ 2.59 µg/mL); against Proteus vulgaris, 69.8 µM (≈ 42.1 µg/mL).
Consider `CN(C)CCCNC(=O)c1cc(NC(=O)c2cc(NC(=O)c3cc(NC=O)cn3C)cn2C)cn1C`, for which the MIC stood at 10 µM (≈ 4.97 µg/mL) in the assay on Staphylococcus aureus [11], 0.31 µM (≈ 0.154 µg/mL) in the assay with Enterococcus faecalis [16] and 164 µM (≈ 81.4 µg/mL) against Proteus vulgaris. Further, the MIC entry (in the assay on Staphylococcus aureus [19]; in the assay on Aspergillus nidulans [17]; in [3]; in the assay on Escherichia coli [4]; in assay [18]; with Aspergillus niger [8]) was “inactive” in each case. Moreover, the MIC entry in the assay with Enterobacter cloacae and in the assay on Klebsiella aerogenes [9] was “inactive” in each case.
